Test results reported in ChEMBL document CHEMBL1671740, “Increased temperature enhances the antimicrobial effects of daptomycin, vancomycin, tigecycline, fosfomycin, and cefamandole on staphylococcal biofilms” (2010).
Converted amounts (≈) assume the structure as drawn. The source made the active and inactive calls. The calls are words filed in the database; no cut-off is given here.

Experiments:
Staphylococcus aureus [1] = assay: Antimicrobial activity against Staphylococcus aureus ATCC 29213 administered as powder at 45 degC after 24 hrs; type: functional; conditions: ATCC 29213, 24 h
In short: (§1)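 Antimicrobials, as powder or in solution as used for MIC testing, held at 45°C for 1 and 24 h in three independent experiments. MICs were then determined by the CLSI microtiter plate method in cation-adjusted Mueller-Hinton medium, with MHB containing 50 μg/ml calcium for daptomycin. Values are median (range) […] in mg/liter.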

Staphylococcus aureus [2] = assay: Antimicrobial activity against Staphylococcus aureus isolated from human preoperative skin by […]; type: functional
Staphylococcus [3] = assay: Antimicrobial activity against Staphylococcus isolates biofilms assessed as change in optical density ratio of biofilms at 1000 mg/litre at ambient temperature of 35 degC after 24 hrs relative to baseline; type: functional
In short: (§2)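 Static microtiter biofilms of 34 clinical S. aureus and CoNS isolates from orthopedic implant infections or preoperative skin, plus reference strains. Inoculum was McFarland 0.5 diluted 1:100 in calcium-supplemented MHB, grown 24 h at 35°C in ambient air. Established biofilms were exposed to drug for 24 h at 35, 40 or 45°C, then formalin-fixed and stained with 1% crystal violet for 5 min, and OD read at 550 nm in quadruplicate.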

Staphylococcus [4] = assay: Antimicrobial activity against Staphylococcus isolates biofilms assessed as change in optical density ratio of biofilms at 250 mg/litre at ambient temperature of 45 degC after 24 hrs relative to baseline; type: functional; in short: as §2
Staphylococcus [5] = assay: Antimicrobial activity against Staphylococcus isolates biofilms assessed as change in optical density ratio of biofilms at 1000 mg/litre at ambient temperature of 40 degC after 24 hrs relative to baseline; type: functional; in short: as §2
[6] = tested on: Staphylococcus epidermidis; assay: Antimicrobial activity against Staphylococcus epidermidis DSM3269 by […]; type: functional
Staphylococcus [7] = assay: Antimicrobial activity against coagulase-negative Staphylococcus isolated from human prosthetic joint infection site by […]; type: functional
[8] = tested on: Staphylococcus epidermidis; assay: Antimicrobial activity against Staphylococcus epidermidis isolate OR1 treated in solution at 45 degC after 24 hrs; type: functional; conditions: isolate OR1, 24 h; in short: as §1
Staphylococcus [9] = assay: Antimicrobial activity against Staphylococcus isolates biofilms assessed as decrease in bacterial load at 100 mg/litre at ambient temperature of 35 degC after 24 hrs relative to baseline; type: functional
In short: (§3)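 24-h static biofilms of the staphylococcal isolates were exposed to drug for 24 h at 35, 40 or 45°C. Biofilms were not fixed but scraped off and resuspended in MHB, then serially diluted and 0.1 ml plated on blood agar, read after 48 h at 35°C in ambient air. Done in duplicate as mean log10 CFU/ml; log reduction was taken versus untreated biofilm.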

Staphylococcus [10] = assay: Antimicrobial activity against coagulase-negative Staphylococcus isolated from human preoperative skin by […]; type: functional
Staphylococcus aureus [11] = assay: Antimicrobial activity against Staphylococcus aureus ATCC 29213 by […]; type: functional
Staphylococcus [12] = assay: Antimicrobial activity against Staphylococcus isolates biofilms assessed as change in optical density ratio of biofilms at 250 mg/litre at ambient temperature of 40 degC after 24 hrs relative to baseline; type: functional; in short: as §2
Staphylococcus [13] = assay: Antimicrobial activity against Staphylococcus isolates biofilms assessed as change in optical density ratio of biofilms at 250 mg/litre at ambient temperature of 35 degC after 24 hrs relative to baseline; type: functional; in short: as §2
Staphylococcus [14] = assay: Antimicrobial activity against Staphylococcus isolates biofilms assessed as change in optical density ratio of biofilms at 1000 mg/litre at ambient temperature of 45 degC after 24 hrs relative to baseline; type: functional; in short: as §2
Staphylococcus aureus [15] = assay: Antimicrobial activity against Staphylococcus aureus isolated from human prosthetic joint infection site by […]; type: functional
[16] = tested on: Staphylococcus epidermidis; assay: Antimicrobial activity against Staphylococcus epidermidis isolate KO8 isolated from healthy human skin by […]; type: functional
Staphylococcus [17] = assay: Antimicrobial activity against Staphylococcus isolates biofilms assessed as decrease in bacterial load at 500 mg/litre at ambient temperature of 40 degC after 24 hrs relative to baseline; type: functional; in short: as §3
Staphylococcus [18] = assay: Antimicrobial activity against Staphylococcus isolates biofilms assessed as change in optical density ratio of biofilms at 500 mg/litre at ambient temperature of 35 degC after 24 hrs relative to baseline; type: functional; in short: as §2
Staphylococcus [19] = assay: Antimicrobial activity against Staphylococcus isolates biofilms assessed as decrease in bacterial load at 500 mg/litre at ambient temperature of 45 degC after 24 hrs relative to baseline; type: functional; in short: as §3
Staphylococcus [20] = assay: Antimicrobial activity against Staphylococcus isolates biofilms assessed as change in optical density ratio of biofilms at 50 mg/litre at ambient temperature of 40 degC after 24 hrs relative to baseline; type: functional; in short: as §2
Staphylococcus [21] = assay: Antimicrobial activity against Staphylococcus isolates biofilms assessed as change in optical density ratio of biofilms at 100 mg/litre at ambient temperature of 45 degC after 24 hrs relative to baseline; type: functional; in short: as §2
Staphylococcus [22] = assay: Antimicrobial activity against Staphylococcus isolates biofilms assessed as change in optical density ratio of biofilms at 100 mg/litre at ambient temperature of 40 degC after 24 hrs relative to baseline; type: functional; in short: as §2
Staphylococcus [23] = assay: Antimicrobial activity against Staphylococcus isolates biofilms assessed as change in optical density ratio of biofilms at 50 mg/litre at ambient temperature of 45 degC after 24 hrs relative to baseline; type: functional; in short: as §2
Staphylococcus [24] = assay: Antimicrobial activity against Staphylococcus isolates biofilms assessed as change in optical density ratio of biofilms at 50 mg/litre at ambient temperature of 35 degC after 24 hrs relative to baseline; type: functional; in short: as §2
Staphylococcus [25] = assay: Antimicrobial activity against Staphylococcus isolates biofilms assessed as change in optical density ratio of biofilms at 500 mg/litre at ambient temperature of 40 degC after 24 hrs relative to baseline; type: functional; in short: as §2
Staphylococcus [26] = assay: Antimicrobial activity against Staphylococcus isolates biofilms assessed as change in optical density ratio of biofilms at 500 mg/litre at ambient temperature of 45 degC after 24 hrs relative to baseline; type: functional; in short: as §2
Staphylococcus [27] = assay: Antimicrobial activity against Staphylococcus isolates biofilms assessed as change in optical density ratio of biofilms at 100 mg/litre at ambient temperature of 35 degC after 24 hrs relative to baseline; type: functional; in short: as §2
Staphylococcus [28] = assay: Antimicrobial activity against Staphylococcus isolates biofilms assessed as change in optical density ratio of biofilms at 5 mg/litre at ambient temperature of 40 degC after 24 hrs relative to baseline; type: functional; in short: as §2
Staphylococcus [29] = assay: Antimicrobial activity against Staphylococcus isolates biofilms assessed as change in optical density ratio of biofilms at 25 mg/litre at ambient temperature of 45 degC after 24 hrs relative to baseline; type: functional; in short: as §2
Staphylococcus [30] = assay: Antimicrobial activity against Staphylococcus isolates biofilms assessed as change in optical density ratio of biofilms at 25 mg/litre at ambient temperature of 35 degC after 24 hrs relative to baseline; type: functional; in short: as §2
Staphylococcus [31] = assay: Antimicrobial activity against Staphylococcus isolates biofilms assessed as change in optical density ratio of biofilms at 1 mg/litre at ambient temperature of 45 degC after 24 hrs relative to baseline; type: functional; in short: as §2
Staphylococcus [32] = assay: Antimicrobial activity against Staphylococcus isolates biofilms assessed as change in optical density ratio of biofilms at 25 mg/litre at ambient temperature of 40 degC after 24 hrs relative to baseline; type: functional; in short: as §2
Staphylococcus [33] = assay: Antimicrobial activity against Staphylococcus isolates biofilms assessed as change in optical density ratio of biofilms at 1 mg/litre at ambient temperature of 35 degC after 24 hrs relative to baseline; type: functional; in short: as §2
Staphylococcus [34] = assay: Antimicrobial activity against Staphylococcus isolates biofilms assessed as decrease in bacterial load at 1 to 25 mg/litre at ambient temperature of 30 to 45 degC after 24 hrs relative to baseline; type: functional, organism-based; conditions: in the assay text read “35 to 45 degC” for “30 to 45 degC”; in short: as §3
Staphylococcus [35] = assay: Antimicrobial activity against Staphylococcus isolates biofilms assessed as change in optical density ratio of biofilms at 1 mg/litre at ambient temperature of 40 degC after 24 hrs relative to baseline; type: functional; in short: as §2
Staphylococcus [36] = assay: Antimicrobial activity against Staphylococcus isolates biofilms assessed as change in optical density ratio of biofilms at 5 mg/litre at ambient temperature of 35 degC after 24 hrs relative to baseline; type: functional; in short: as §2
Staphylococcus [37] = assay: Antimicrobial activity against Staphylococcus isolates biofilms assessed as change in optical density ratio of biofilms at 5 mg/litre at ambient temperature of 45 degC after 24 hrs relative to baseline; type: functional; in short: as §2

| Structure (SMILES) | MIC (Staphylococcus aureus [1]) | MIC (Staphylococcus aureus [2]) | MIC [6] | MIC (Staphylococcus [7]) | MIC [8] | Activity (Staphylococcus [9]) | MIC (Staphylococcus [10]) | MIC (Staphylococcus aureus [11]) | MIC (Staphylococcus aureus [15]) | MIC [16] | also measured |
| --- | --- | --- | --- | --- | --- | --- | --- | --- | --- | --- | --- |
| C[C@@H]1O[C@@H]1P(=O)(O)O [FOSFOMYCIN] | 1 µg/mL (≈ 7.24 µM) | 64 µg/mL (≈ 464 µM) | 1 µg/mL (≈ 7.24 µM) | 16 µg/mL (≈ 116 µM) | 32 µg/mL (≈ 232 µM) | inactive | 32 µg/mL (≈ 232 µM) | 4 µg/mL (≈ 29 µM) | 4 µg/mL (≈ 29 µM) | 16 µg/mL (≈ 116 µM) | Ratio (Staphylococcus [3]): 0.78; Ratio (Staphylococcus [4]): 0.69; Ratio (Staphylococcus [5]): 0.65; Ratio (Staphylococcus [12]): 0.75; Ratio (Staphylococcus [13]): 1.01; Ratio (Staphylococcus [14]): 0.63 |
| Cn1nnnc1SCC1=C(C(=O)O)N2C(=O)[C@@H](NC(=O)[C@H](O)c3ccccc3)[C@H]2SC1 [CEFAMANDOLE] | 0.25 µg/mL (≈ 0.541 µM) | 0.25 µg/mL (≈ 0.541 µM) | 0.5 µg/mL (≈ 1.08 µM) | 1 µg/mL (≈ 2.16 µM) | 2 µg/mL (≈ 4.32 µM) | inactive | 0.25 µg/mL (≈ 0.541 µM) | 0.5 µg/mL (≈ 1.08 µM) | 1 µg/mL (≈ 2.16 µM) | 0.25 µg/mL (≈ 0.541 µM) | fold change (FC) (Staphylococcus [17]): 2; Ratio (Staphylococcus [18]): 1.27; fold change (FC) (Staphylococcus [19]): 2; Ratio (Staphylococcus [20]): 1.07; Ratio (Staphylococcus [21]): 0.63; Ratio (Staphylococcus [22]): 1.06; Ratio (Staphylococcus [23]): 0.86; Ratio (Staphylococcus [24]): 1.29; Ratio (Staphylococcus [25]): 0.62; Ratio (Staphylococcus [26]): 0.65; Ratio (Staphylococcus [27]): 1.12 |
| CN(C)c1cc(NC(=O)CNC(C)(C)C)c(O)c2c1C[C@H]1C[C@H]3[C@H](N(C)C)C(O)=C(C(N)=O)C(=O)[C@@]3(O)C(O)=C1C2=O [TIGECYCLINE] | 1 µg/mL (≈ 1.71 µM) | 0.06 µg/mL (≈ 0.102 µM) | 0.5 µg/mL (≈ 0.854 µM) | 0.06 µg/mL (≈ 0.102 µM) | 2 µg/mL (≈ 3.41 µM) | inactive | 0.03 µg/mL (≈ 0.0512 µM) | 0.06 µg/mL (≈ 0.102 µM) | 0.125 µg/mL (≈ 0.213 µM) | 0.125 µg/mL (≈ 0.213 µM) | Ratio (Staphylococcus [28]): 1.1; Ratio (Staphylococcus [29]): 1.32; Ratio (Staphylococcus [30]): 1.12; Ratio (Staphylococcus [31]): 0.93; Ratio (Staphylococcus [32]): 0.83; Ratio (Staphylococcus [33]): 0.98; Activity (Staphylococcus [34]): inactive; Ratio (Staphylococcus [35]): 1.31; Ratio (Staphylococcus [36]): 0.99; Ratio (Staphylococcus [37]): 0.86 |
